From ChEMBL document CHEMBL5143562, “α-Synuclein Aggregation Inhibitory Prunolides and a Dibrominated β-Carboline Sulfamate from the Ascidian Synoicum prunum” (J Nat Prod, 2022) come the findings set out here.

For orientation: inhibition means the share of the control response that was lost under treatment. In general, IC50 refers to the midpoint of a concentration-inhibition curve.

Data set [1] addresses Alpha-synuclein (Homo sapiens) (UniProt P37840). The data set is described as follows: Inhibition of alpha-Synuclein (unknown origin) aggregation at compound to protein molar ratio of 1:1 incubated for 36 hrs under shaking condition and measured every 6 hrs by Thioflavin T based fluorescence assay relative to control. The conditions noted are these: concentration not given here. The essentials: (§1)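 Wells held 80 µM α-syn, 50 µM ThT (from 5 mM stock in glycine-NaOH pH 8.0), 80–400 µM compound, saline Tris buffer and a teflon ball. Shaken at 100 rpm, 37 °C, 36 h. Fluorescence (ex 460/em 500 nm) read every 6 h, triplicates. Protein-only wells set 100% aggregation. Percent inhibition taken at end; t50 is the shift in h of the aggregation midpoint.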

Data set [2] has the same target. The data set is described as follows: Inhibition of alpha-Synuclein (unknown origin) aggregation assessed as times difference in midpoint of aggregation at compound to protein molar ratio of 5:1 incubated for 36 hrs under shaking condition and measured every 6 hrs by Thioflavin T based fluorescence assay relative to control. The essentials: as §1
Data set [3] deals with Staphylococcus aureus. Kind of data set: Antibacterial activity against methicillin-sensitive Staphylococcus aureus ATCC 25923 assessed as inhibition of bacterial growth measured after 18 hrs by resazurin based fluorescent plate reader. The data set is classed as functional, organism-based. To be noted: ATCC 25923, 18 h. The essentials:
(§2)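 Broth microdilution in lysogeny broth; overnight culture (16-18 h, 37.5 °C) adjusted to 5 × 10^5 CFU/mL inoculum. DMSO stocks serially diluted 1:2 (ten-fold series); fusidic acid positive and 5% DMSO negative controls. Plates shaken at 100 rpm, 18 h at 37.5 °C, then 704 µM resazurin added (stock), further 1 h; fluorescence ex 544/em 590 nm.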

Data set [4] addresses Alpha-synuclein (Homo sapiens) (UniProt P37840). The data set is described as follows: Inhibition of alpha-Synuclein (unknown origin) aggregation assessed as time difference in midpoint of aggregation at compound to protein molar ratio of 1:1 incubated for 36 hrs under shaking condition and measured every 6 hrs by Thioflavin T based fluorescence assay relative to control. Put shortly:
as §1

Data set [5] has the same target. Kind of data set: Inhibition of alpha-Synuclein (unknown origin) aggregation at compound to protein molar ratio of 5:1 incubated for 36 hrs under shaking condition and measured every 6 hrs by Thioflavin T based fluorescence assay relative to control. To be noted: concentration not given here. The essentials: as §1
The target is the same in data set [6]. Kind of data set: Binding affinity to alpha-Synuclein (unknown origin) at compound to protein molar ratio of 5:1 incubated for 3 hrs by mass spectroscopy analysis. Put shortly: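 α-Syn (10 µM) in 10 mM ammonium acetate. Compound (100 µM, in methanol) added at 5:1 ligand:protein and kept 3 h at rt. Positive-mode HRESIMS, calibrated with sodium trifluoroacetate. Spectra inspected for extra peaks of protein–ligand complexes; scored yes/no.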

Data set [7] concerns Staphylococcus aureus. The data set is described as follows: Antibacterial activity against methicillin-resistant Staphylococcus aureus ATCC 43300 assessed as inhibition of bacterial growth measured after 18 hrs by resazurin based fluorescent plate reader. The data set is classed as functional, organism-based. To be noted: ATCC 43300, 18 h. Put shortly: as §2
For orientation: Alamar Blue is a resazurin reagent that responds to reducing activity.

Data set [8] relates to HEK293. Kind of data set: Cytotoxicity against human HEK293 cells measured after 72 hrs by resazurin assay. The data set is classed as toxicity, cell-based. To be noted: hek293, 72 h. Put shortly:
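HEK293 cells, 2000 per well, exposed to compound for 72 h at 37 °C. Medium then swapped for 44 µM resazurin for 6 h and fluorescence read. Viability referenced to 40 µM puromycin (positive) and 0.4% DMSO (negative). IC50 by curve fitting.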

A short description of data set [9]: Toxicity in mouse primary midbrain culture assessed as change in tyrosine hydroxylase positive dopamine neuron at 0.5 uM. Type of data set: tissue-based. Put shortly: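 Primary embryonic mouse midbrain cultures given sonicated mouse α-syn PFFs (2.5 µg/mL final) on DIV8. Compound, 0.1% DMSO vehicle or 50 ng/mL GDNF added ~15 min later. Fixed DIV15, immunostained for TH and pSer129-α-syn, DAPI nuclei. Nine fields per well imaged at 10×. TH+ neurons with/without pSyn aggregates counted. ≥3 independent cultures, ≥3 wells each. Randomized-block ANOVA with Benjamini-Krieger-Yekutieli correction, mean ± SD.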

Data set [10] concerns the target Alpha-synuclein (Mus musculus) (UniProt O55042). Kind of data set: Inhibition of PFF-induced alpha-Synuclein aggregation in mouse primary midbrain culture assessed as decrease in tyrosine hydroxylase positive dopamine neuron with p-Syn aggregation at 0.5 uM incubated for 7 days by immunostaining analysis. To be noted: time 7.0 day.
A short description of data set [11]: Selectivity index, ratio of IC50 for cytotoxicity against human HEK293 cells to IC50 for antiplasmodial activity against Plasmodium falciparum 3D7. To be noted: read-out: Ratio IC50. Type of data set: toxicity, cell-based.
Data set [12] deals with Plasmodium falciparum. Kind of data set: Antiplasmodial activity against Plasmodium falciparum 3D7 assessed as inhibition of parasite growth incubated for 72 hrs by DAPI staining based confocal microscopic analysis. The data set is classed as functional, organism-based. To be noted: 3D7, 72 h. The essentials:
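P. falciparum 3D7 in imaging plates, 2% parasitemia, 0.3% hematocrit, 16-point dilution series 0.4 nM–40 µM (N=2), 72 h at 37 °C under 5% O2/5% CO2/90% N2. DAPI stain, confocal imaging. Percent inhibition normalised to in-plate 5 µM puromycin (positive) and 0.4% DMSO (negative) controls. IC50 from sigmoidal nonlinear regression.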

The source made the active and inactive calls. No cut-off for these calls is given here.

As to `O=C1C=C(c2ccc(O)cc2)[C@]2(O1)O[C@@]1(OC(=O)C=C1c1ccc(O)cc1)C(c1ccc(O)cc1)=C2c1ccc(O)cc1`, the inhibition in data set [1] turned out to be 22.1%; in [5] it was 51.5%. Further, the TIME in data set [2] turned out to be 2.3 h; in [4], 0 h. The IC50 in data set [3] and in data set [7] was more than 10 µM each time. The outcome in [6] was Active.

For the compound `O=C1C=C(c2cc(Br)c(O)c(Br)c2)[C@]2(O1)O[C@]1(OC(=O)C=C1c1cc(Br)c(O)c(Br)c1)C(c1cc(Br)c(O)c(Br)c1)=C2c1cc(Br)c(O)c(Br)c1`, the inhibition in data set [1] is 13.3%; in data set [5], 89%. The TIME in data set [2] was found to be 13.7 h; in [4] it was 10 h. Further, the IC50 in data set [3] and in [7] was more than 10 µM in each case. The figures for the Activity entry in [8] and in data set [9] were “Toxic” and “Non-Toxic”, respectively. Also, the outcome in [6] was Active.

As to `O=C1C=C(c2ccc(O)c(Br)c2)[C@]2(O1)O[C@]1(OC(=O)C=C1c1ccc(O)c(Br)c1)C(c1ccc(O)c(Br)c1)=C2c1ccc(O)c(Br)c1`, the outcome in data set [6] was Active.

`O=C1C=C(c2cc(Br)c(O)c(Br)c2)[C@]2(O1)O[C@]1(OC(=O)C=C1c1cc(Br)c(O)c(Br)c1)C(c1ccc(O)c(Br)c1)=C2c1ccc(O)cc1`: the IC50 was 12.2 µM in data set [3] and 11.6 µM in data set [7]. Moreover, the outcome in data set [6] was Active.

As to `O=C1C=C(c2cc(Br)c(O)c(Br)c2)[C@]2(O1)O[C@]1(OC(=O)C=C1c1cc(Br)c(O)c(Br)c1)C(c1ccc(O)c(Br)c1)=C2c1ccc(O)c(Br)c1`, the values for the inhibition in [1] and in [5] were 34.3% and 99.9%, respectively. Also, the values for the TIME in data set [2] and in data set [4] were 10 h and 9.4 h, respectively. Also, the IC50 in data set [3] and in data set [7] was more than 10 µM each time. Moreover, the Activity entry in data set [8] is listed as “Toxic”; in [9] it was “Non-Toxic”. In addition, in data set [6], the outcome was Active. For the same compound, in data set [10], the inhibition result was “Active”.

For the compound `O=C1C=C(c2ccc(O)cc2)[C@]2(O1)O[C@]1(OC(=O)C=C1c1ccc(O)cc1)C(c1ccc(O)c(Br)c1)=C2c1ccc(O)cc1`, the results for the inhibition in data set [1] and in [5] were 24.9% and 92.9%, respectively. In addition, the results for the TIME in [2] and in data set [4] were 4 h and 2 h, respectively. Also, the IC50 is 10.8 µM in data set [3] and 16.1 µM in [7]. Further, the result in [6] was Active.

For the compound `O=C(O)c1cc2c([nH]c3ccc(Br)cc32)c(C(=O)c2cn(S(=O)(=O)O)c3ccc(Br)cc23)n1`, in data set [8], the Activity result is on record as “Toxic”. In addition, the selectivity ratio in [11] was found to be 2.66. The IC50 in data set [12] turned out to be 15.1 µM.

For the compound `O=C1C=C(c2cc(Br)c(O)c(Br)c2)[C@]2(O1)O[C@]1(OC(=O)C=C1c1ccc(O)cc1)C(c1ccc(O)c(Br)c1)=C2c1ccc(O)cc1`, the IC50 in [3] and in data set [7] was more than 10 µM throughout. For the same compound, the outcome in [6] was Active.

On to `O=C1C=C(c2ccc(O)cc2)[C@]2(O1)O[C@]1(OC(=O)C=C1c1ccc(O)cc1)C(c1ccc(O)cc1)=C2c1ccc(O)cc1`, for which the inhibition in [1] is 60%; in data set [5] it was 75.2%. Also, the TIME was determined as 14.5 h in data set [2] and 6.2 h in data set [4]. Further, the IC50 is more than 10 µM in [3], 5.1 µM in [12] and more than 10 µM in data set [7]. Besides, the Activity result in data set [8] was “Toxic”; in data set [9], “Non-Toxic”. Besides, the selectivity ratio in [11] amounted to 7.6. In addition, in [6], the result was Active.

In the case of `O=C1C=C(c2ccc(O)cc2)[C@]2(O1)O[C@]1(OC(=O)C=C1c1ccc(O)c(Br)c1)C(c1ccc(O)cc1)=C2c1ccc(O)cc1`, the inhibition turned out to be 39% in data set [1] and 97.6% in data set [5]. Also, the TIME is 4 h in data set [2] and 1 h in data set [4]. In addition, the IC50 in data set [3] and in [7] was more than 10 µM each time. Besides, the result in data set [6] was Active.

Consider `O=C(O[C@@H]1Cc2c(O)cc(O)cc2O[C@@H]1c1cc(O)c(O)c(O)c1)c1cc(O)c(O)c(O)c1`, for which the TIME stood at 11.1 h in [2] and 9.4 h in data set [4]. For the same compound, the inhibition in data set [5] stood at 98.9%. In addition, the outcome in [6] was Active.
